From ChEMBL document CHEMBL3286172, “Exploring the role of 2-chloro-6-fluoro substitution in 2-alkylthio-6-benzyl-5-alkylpyrimidin-4(3H)-ones: effects in HIV-1-infected cells and in HIV-1 reverse transcriptase enzymes” (J Med Chem, 2014)

Tests used:
[1] = system: Human immunodeficiency virus 1; test: Fold resistance, ratio of ID50 for HIV-1 recombinant NNTRI-resistant reverse transcriptase Y181I mutant to ID50 for wild type HIV-1 recombinant reverse transcriptase
Outline: (§1)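 RNA-dependent DNA polymerase activity with 0.5 µg poly(rA)/oligo(dT)10:1 (0.3 µM 3'-OH ends), 10 µM [3H]-dTTP and 8% final DMSO. Incorporation was sampled at 2-min intervals. ID50 came from fitting to a fully non-competitive model. Means of at least three experiments.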

[2] = system: Human immunodeficiency virus 1; test: Antiviral activity against HIV-1 harboring NNTRI-resistant reverse transcriptase Y188L mutant infected in human MT4 cells assessed as inhibition of virus-induced cytopathic effect by MTT method; format: functional, organism-based; details: Human immunodeficiency virus 1, MT4
Outline: (§2)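 MT-4 lymphoid cells infected with HIV-1 carrying RT K103N, Y181C or Y188L, with a range of drug concentrations present. Viable cells counted by MTT colorimetric assay at day 5 post-infection. […] Highest concentration tested was limited by precipitation in culture medium. Means of at least two experiments.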

[3] = system: Human immunodeficiency virus 1; test: Fold resistance, ratio of EC50 for HIV-1 harboring NNTRI-resistant reverse transcriptase K103N mutant infected in human MT4 cells to EC50 for wild type HIV-1 NL4-3 infected in human MT4 cells; format: functional
[4] = Selectivity index, ratio of CC50 for human MT4 cells to EC50 for wild type HIV-1 NL4-3 infected in human MT4 cells; format: toxicity, cell-based; details: read-out: Ratio CC50/EC50
Outline: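 Ratio of CC50 to EC50, both from MTT readings in MT-4 cells at day 5. CC50 was taken in mock-infected cells and EC50 in cells infected with wild-type NL4-3. Values are means of at least two experiments.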

[5] = system: Human immunodeficiency virus 1; test: Antiviral activity against HIV-1 harboring NNTRI-resistant reverse transcriptase Y181C mutant infected in human MT4 cells assessed as inhibition of virus-induced cytopathic effect by MTT method; format: functional, organism-based; details: Human immunodeficiency virus 1, MT4; outline: as §2
[6] = system: Human immunodeficiency virus 1; test: Fold resistance, ratio of ID50 for HIV-1 recombinant NNTRI-resistant reverse transcriptase L100I mutant to ID50 for wild type HIV-1 recombinant reverse transcriptase
Outline: as §1, with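 “Recombinant wt or mutant HIV-1 RT, purified to >95%, at 2-4 nM. RNA-dependent” for “RNA-dependent”, “model. Ratio is ID50 mutant/ID50 wt.” for “model.”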

[7] = Cytotoxicity against human MT4 cells assessed as induction of cell death by MTT method; format: cell-based
Outline: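 Mock-infected MT-4 cells exposed to a range of drug concentrations. Viability read by MTT colorimetry at day 5. […] Top concentration was limited where compound precipitated in the culture medium. Means of at least two experiments.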

[8] = system: Human immunodeficiency virus 1; test: Antiviral activity against wild type HIV-1 NL4-3 infected in human MT4 cells assessed as inhibition of virus-induced cytopathic effect by MTT method; format: functional, organism-based; details: Human immunodeficiency virus 1, NL4-3, MT4
Outline: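 MT-4 lymphoid cells infected with wild-type HIV-1 NL4-3 while exposed to a range of drug concentrations. Viable cells counted by tetrazolium (MTT) colorimetry at day 5 post-infection. Means of at least two experiments.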

[9] = system: Human immunodeficiency virus 1; test: Fold resistance, ratio of EC50 for HIV-1 harboring NNTRI-resistant reverse transcriptase Y188L mutant infected in human MT4 cells to EC50 for wild type HIV-1 NL4-3 infected in human MT4 cells; format: functional
Outline: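 HIV-1 NL4-3 (wt) or Y188L mutant infection of MT-4 cells across a range of drug concentrations. Viable cells were counted by MTT at day 5 post-infection. […] Fold resistance is mutant EC50 over wt EC50. Means of at least two experiments.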

[10] = system: Human immunodeficiency virus 1; test: Antiviral activity against HIV-1 harboring NNTRI-resistant reverse transcriptase K103N mutant infected in human MT4 cells assessed as inhibition of virus-induced cytopathic effect by MTT method; format: functional, organism-based; details: Human immunodeficiency virus 1, MT4
[11] = system: Human immunodeficiency virus 1; test: Fold resistance, ratio of ID50 for HIV-1 recombinant NNTRI-resistant reverse transcriptase K103N mutant to ID50 for wild type HIV-1 recombinant reverse transcriptase
Outline: as §1, with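 “Recombinant wt or mutant HIV-1 RT, purified to >95%, at 2-4 nM. RNA-dependent” for “RNA-dependent”, “model. Ratio is ID50 mutant/ID50 wt.” for “model.”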

[12] = system: Human immunodeficiency virus 1; test: Fold resistance, ratio of EC50 for HIV-1 harboring NNTRI-resistant reverse transcriptase Y181C mutant infected in human MT4 cells to EC50 for wild type HIV-1 NL4-3 infected in human MT4 cells; format: functional
Outline: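 MT-4 cells infected with HIV-1 mutant (K103N or Y181C) or wild-type NL4-3, with drug present. […] Fold resistance is the mutant EC50 divided by the wild-type NL4-3 EC50. EC50 values are means of at least two experiments.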

[13] = system: Human immunodeficiency virus type 1 reverse transcriptase (Human immunodeficiency virus 1), Q72547 [Y181I]
[14] = system: Human immunodeficiency virus type 1 reverse transcriptase (Human immunodeficiency virus 1), Q72547 [L100I]
[15] = system: Human immunodeficiency virus type 1 reverse transcriptase (Human immunodeficiency virus 1), Q72547 [K103N]
[16] = target: Human immunodeficiency virus type 1 reverse transcriptase (Human immunodeficiency virus 1) (UniProt Q72547)
[17] = system: Human immunodeficiency virus 1; test: Ratio of efavirenz EC50 to compound EC50 for wild type HIV-1 NL4-3 infected in human MT4 cells; format: functional

SMILES | Ratio [1] | EC50 [2] | Ratio EC50 [3] | selectivity ratio [4] | EC50 [5] | Ratio [6] | CC50 [7] | EC50 [8] | Ratio EC50 [9] | EC50 [10] | Ratio [11] | Ratio EC50 [12] | ID50 [13] | ID50 [14] | ID50 [15] | ID50 [16] | Ratio EC50 [17]
CC[C@@H](C)Sc1nc([C@H](C)c2c(F)cccc2Cl)cc(=O)[nH]1 | 3750 | 860 nM | 610 | > 103000 | 580 nM | 18 | > 31000 nM | 0.3 nM | 2859 | 200 nM | 488 | 1924 |  |  |  |  | 
Cc1c(C(C)c2c(F)cccc2F)nc(SC2CCCC2)[nH]c1=O (racemic) | 180 | > 3000 nM | 230 | > 3000 | 100 nM | 60 | > 3000 nM |  |  |  | 6 | 100 | 900 nM | 300 nM | 30 nM | 5 nM | 
CCC(C)Sc1nc(C(C)c2c(F)cccc2Cl)cc(=O)[nH]1 (racemic) | 2640 | 7500 nM | 1000 | > 73000 | 3600 nM | 25 | > 73000 nM | 1 nM | 7500 | 1000 nM | 375 | 3600 |  |  |  |  | 
CCCSc1nc(C(C)c2c(F)cccc2Cl)c(C)c(=O)[nH]1 (racemic) |  | > 1500 nM | 7000 | > 30000 | 260 nM |  | > 1500 nM | 0.05 nM |  | 350 nM |  | 5200 |  | 90 nM | 1500 nM | 0.9 nM | 140
CCCCSc1nc(C(C)c2c(F)cccc2Cl)c(C)c(=O)[nH]1 (racemic) | 20000 | > 1500 nM | 2200 | > 5000 | 620 nM | 52 | > 1500 nM | 0.3 nM |  | 660 nM | 310 | 2067 |  | 156 nM | 930 nM | 3 nM | 23
Cc1c(C(C)c2c(F)cccc2Cl)nc(SC2CCCC2)[nH]c1=O (racemic) |  | 2900 nM | 3100 | > 500000 | 230 nM |  | > 15000 nM | 0.03 nM | 96667 | 93 nM |  | 7667 |  | 120 nM | 1300 nM | 11 nM | 230
CCCSc1nc(C(CC)c2c(F)cccc2Cl)c(C)c(=O)[nH]1 (racemic) | 700 | > 3000 nM | 81 | > 115 | 2800 nM | 48 | > 3000 nM | 26 nM |  | 2100 nM | 126 | 108 |  | 240 nM | 630 nM | 5 nM | 
CCc1c(C(C)c2c(F)cccc2F)nc(SC2CCCC2)[nH]c1=O (racemic) | 900 | > 3000 nM |  | > 19 | > 3000 nM | 65 | > 3000 nM | 160 nM |  | > 3000 nM | 100 |  |  | 130 nM | 200 nM | 2 nM | 
CCCSc1nc(C(CC)c2c(F)cccc2F)c(C)c(=O)[nH]1 (racemic) | 600 | > 3000 nM |  | > 250 | > 3000 nM | 37 | > 3000 nM | 12 nM |  | > 3000 nM | 70 |  |  | 220 nM | 420 nM | 6 nM | 
